Active and inactive are the calls of the source. No cut-off for these calls is given here. Positions of bridges follow the written chain, without caps; N, C: chain ends. Residues, ends and D or L forms follow the SMILES beside them.
Key:
[1] = target: Small conductance calcium-activated potassium channel protein 2 (Rattus norvegicus) (UniProt P70604); test: Inhibition of recombinant rat SK2 expressed in HEK293 cells at 10 nM and holding potential at 0 mV and ramp voltage from -100 to 100 mV by whole cell patch clamp method relative to control; type: cell-based
Sequence of Small conductance calcium-activated potassium channel protein 2 (Rattus norvegicus) (P70604 whole entry): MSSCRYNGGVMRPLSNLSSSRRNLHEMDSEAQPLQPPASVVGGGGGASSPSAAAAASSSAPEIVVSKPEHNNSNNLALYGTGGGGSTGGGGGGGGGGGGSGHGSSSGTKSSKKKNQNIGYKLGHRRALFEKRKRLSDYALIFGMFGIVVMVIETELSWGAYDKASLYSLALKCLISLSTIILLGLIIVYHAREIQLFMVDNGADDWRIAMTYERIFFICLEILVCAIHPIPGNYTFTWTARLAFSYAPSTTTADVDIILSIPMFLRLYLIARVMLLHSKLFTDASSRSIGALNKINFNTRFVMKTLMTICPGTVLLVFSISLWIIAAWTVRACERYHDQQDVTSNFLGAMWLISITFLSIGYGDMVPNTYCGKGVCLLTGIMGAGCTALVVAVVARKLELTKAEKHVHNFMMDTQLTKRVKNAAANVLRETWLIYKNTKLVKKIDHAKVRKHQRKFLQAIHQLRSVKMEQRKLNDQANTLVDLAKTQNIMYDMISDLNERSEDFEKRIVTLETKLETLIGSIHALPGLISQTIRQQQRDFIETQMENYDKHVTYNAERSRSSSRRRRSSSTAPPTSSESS

[2] = target: T1, Small conductance calcium-activated potassium channel protein 3 (Homo sapiens, UniProt Q9UGI6); test: Inhibition of recombinant human SK3 expressed in HEK293T cells at 10 nM and holding potential at 0 mV and ramp voltage from -100 to 100 mV by whole cell patch clamp method relative to control; type: cell-based; conditions: HEK-293T
T1 sequence (Q9UGI6 whole entry): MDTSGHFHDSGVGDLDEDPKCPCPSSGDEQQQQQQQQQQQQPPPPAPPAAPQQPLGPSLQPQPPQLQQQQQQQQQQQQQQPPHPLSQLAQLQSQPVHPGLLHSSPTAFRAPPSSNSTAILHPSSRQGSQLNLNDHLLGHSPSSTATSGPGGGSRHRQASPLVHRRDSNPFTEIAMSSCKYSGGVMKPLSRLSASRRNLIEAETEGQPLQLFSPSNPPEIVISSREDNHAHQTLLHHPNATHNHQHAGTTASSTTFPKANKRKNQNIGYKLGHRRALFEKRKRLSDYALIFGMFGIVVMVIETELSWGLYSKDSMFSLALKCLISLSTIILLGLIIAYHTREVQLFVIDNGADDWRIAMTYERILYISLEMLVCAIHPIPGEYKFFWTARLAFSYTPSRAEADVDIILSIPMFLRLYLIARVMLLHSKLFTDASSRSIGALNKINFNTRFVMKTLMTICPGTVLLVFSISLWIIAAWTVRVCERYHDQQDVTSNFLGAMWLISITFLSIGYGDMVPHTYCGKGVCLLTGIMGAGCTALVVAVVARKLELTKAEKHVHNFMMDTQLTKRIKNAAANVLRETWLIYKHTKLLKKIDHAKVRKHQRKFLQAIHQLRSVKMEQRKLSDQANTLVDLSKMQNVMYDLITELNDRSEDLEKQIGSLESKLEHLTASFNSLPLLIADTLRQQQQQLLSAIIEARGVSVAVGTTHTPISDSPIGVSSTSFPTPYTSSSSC

[3] = target: T1, Small conductance calcium-activated potassium channel protein 3; test: Inhibition of recombinant human SK3 expressed in HEK293T cells assessed as ratio of amplitude of outward current blocked in presence and absence of compound at 1 nM and holding potential at 0 mV and ramp voltage from -100 to 100 mV by whole cell patch clamp method relative to control; type: cell-based
Summary of the method: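 Whole-cell patch clamp on HEK293T cells expressing recombinant human SK3, pCa 6. Ramp from −100 to 100 mV over 500 ms, holding at 0 mV; currents analysed at 0 mV. Peptide at 1 nM, then 100 nM apamin to block residual SKCa current. Inhibition = ratio of outward current amplitude blocked at 1 nM to amplitude without compound.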

[4] = target: T1, Small conductance calcium-activated potassium channel protein 3; test: Inhibition of recombinant human SK3 expressed in HEK293T cells assessed as reduction in channel current with holding potential 0 mV and ramp voltage from -100 to 100 mV by whole cell patch clamp method; type: cell-based, HEK-293T
Summary of the method: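 HEK293T stably expressing recombinant human SK3, whole-cell recording at pCa 6. Ramp −100 to 100 mV, 500 ms, from 0 mV holding; current at 0 mV taken as SKCa-only. Concentration–response curves fitted for EC50 (means ± SEM, n = 3–8).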

[5] = tested on: MDA-MB-435; test: Inhibition of cell migration in human MDA-MB-435 cells transfected with lentivrus-encoding shRNA against SK3 by matrigel invasion method relative to control; type: functional
Summary of the method: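 MDA-MB-435s cells lacking SK3 expression were exposed to peptides at 100 nM. Migration is given as migrating cells with peptide divided by migrating cells under control conditions (means ± SEM, N = 4, n = 12). Groups were compared by Kruskal–Wallis with post hoc tests.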

[6] = target: T1, Small conductance calcium-activated potassium channel protein 3; test: Inhibition of SK3-dependent cell migration in human MDA-MB-435 cells assessed as ratio of total cells migrating by matrigel invasion method relative to control; type: cell-based
[7] = target: Small conductance calcium-activated potassium channel protein 2 (Rattus norvegicus, UniProt P70604); test: Inhibition of recombinant rat SK2 expressed in HEK293 cells assessed as […] at membrane potential -120 mV for 50 ms followed by 400 ms voltage ramp to 60 mV by whole cell patch clamp method; type: cell-based
Sequence of Small conductance calcium-activated potassium channel protein 2 (P70604 whole entry): as the sequence (P70604 whole entry) above

[8] = target: T1, Small conductance calcium-activated potassium channel protein 3; test: Inhibition of recombinant human SK3 expressed in HEK293T cells assessed as […] at membrane potential -120 mV for 50 ms followed by 400 ms voltage ramp to 60 mV by whole cell patch clamp method; type: cell-based, HEK-293T
[9] = tested on: MDA-MB-435; test: Inhibition of cell migration in human MDA-MB-435 cells expressing SK3 by matrigel invasion method relative to control

SMILES | inhibition [1] [%] | inhibition [2] [%] | inhibition [3] [%] | EC50 [4] [nM] | EC50 [7] [nM] | EC50 [8] [nM] | also measured
CC[C@H](C)[C@@H]1NC(=O)[C@@H]2CSSC[C@H](NC(=O)[C@H](Cc3ccccc3)NC(=O)[C@H](C)N)C(=O)N[C@@H](CC(N)=O)C(=O)N[C@@H](CC(C)C)C(=O)N[C@@H](CCCNC(=N)N)C(=O)N[C@@H](CCCNC(=N)N)C(=O)N[C@H]3CSSC[C@H](NC(=O)[C@H](CCC(=O)O)NC(=O)[C@H](CCC(=O)O)NC(=O)CNC1=O)C(=O)N[C@@H](CCCCN)C(=O)N[C@H](C(=O)N[C@H](C(=O)N1CCC[C@H]1C(=O)N[C@@H](Cc1ccc(O)cc1)C(=O)O)C(C)C)CSSC[C@H](NC(=O)[C@H](CO)NC(=O)[C@H](CC(C)C)NC(=O)[C@H](CCC(=O)O)NC3=O)C(=O)N[C@@H](CCCNC(=N)N)C(=O)N[C@@H](CO)C(=O)N[C@@H](CC(C)C)C(=O)NCC(=O)N[C@@H](CC(C)C)C(=O)N[C@@H](CC(C)C)C(=O)NCC(=O)N[C@@H](CCCCN)C(=O)N2 (H-AFCNLRRCELSCRSLGLLGKCIGEECKCVPY-OH; disulfide 3-21, 8-26, 12-28) | > 85 | 40 | 25 | 2.6 | – | – | inhibition [5]: inactive; inhibition [6]: inactive
CC[C@H](C)[C@@H]1NC(=O)[C@@H]2CSSC[C@H](NC(=O)[C@H](Cc3ccccc3)NC(=O)[C@H](C)N)C(=O)N[C@@H](CC(N)=O)C(=O)N[C@@H](CC(C)C)C(=O)N[C@@H](CCCNC(=N)N)C(=O)N[C@@H](CCCNC(=N)N)C(=O)N[C@H]3CSSC[C@H](NC(=O)[C@H](CCC(=O)O)NC(=O)[C@H](CCC(=O)O)NC(=O)CNC1=O)C(=O)N[C@@H](CCCCN)C(=O)N[C@H](C(=O)N[C@H](C(=O)N1CCC[C@H]1C(=O)N[C@@H](Cc1ccc(O)cc1)C(N)=O)C(C)C)CSSC[C@H](NC(=O)[C@H](CO)NC(=O)[C@H](CC(C)C)NC(=O)[C@H](CCC(=O)O)NC3=O)C(=O)N[C@@H](CCCNC(=N)N)C(=O)N[C@@H](CO)C(=O)N[C@@H](CC(C)C)C(=O)NCC(=O)N[C@@H](CC(C)C)C(=O)N[C@@H](CC(C)C)C(=O)NCC(=O)N[C@@H](CCCCN)C(=O)N2 (H-AFCNLRRCELSCRSLGLLGKCIGEECKCVPY-NH2; disulfide 3-21, 8-26, 12-28) | – | – | – | – | 0.024 | 1.7 | –
CC[C@H](C)[C@@H]1NC(=O)[C@@H]2CSSC[C@H](NC(=O)[C@H](Cc3ccccc3)NC(=O)[C@H](C)N)C(=O)N[C@@H](CC(N)=O)C(=O)N[C@@H](CC(C)C)C(=O)N[C@@H](CCCNC(=N)N)C(=O)N[C@@H](CCSC)C(=O)N[C@H]3CSSC[C@H](NC(=O)[C@H](CCCCN)NC(=O)[C@H](CC(=O)O)NC(=O)CNC1=O)C(=O)N[C@@H](CCC(=O)O)C(=O)N[C@H](C(=O)N[C@H](C(=O)N[C@@H](CCCCN)C(=O)N[C@@H](Cc1c[nH]cn1)C(=O)O)C(C)C)CSSC[C@H](NC(=O)[C@H](CO)NC(=O)[C@H](CC(C)C)NC(=O)[C@H](CCC(N)=O)NC3=O)C(=O)N[C@@H](CCCNC(=N)N)C(=O)N[C@@H](CO)C(=O)N[C@@H](CC(C)C)C(=O)NCC(=O)N[C@@H](CC(C)C)C(=O)N[C@@H](CC(C)C)C(=O)NCC(=O)N[C@@H](CCCCN)C(=O)N2 (H-AFCNLRMCQLSCRSLGLLGKCIGDKCECVKH-OH; disulfide 3-21, 8-26, 12-28) | – | – | – | – | 0.29 | 1.1 | –
CC[C@H](C)[C@@H]1NC(=O)[C@@H]2CSSC[C@H](NC(=O)[C@H](Cc3ccccc3)NC(=O)[C@H](C)N)C(=O)N[C@@H](CC(N)=O)C(=O)N[C@@H](CC(C)C)C(=O)N[C@@H](CCCNC(=N)N)C(=O)N[C@@H](CCCNC(=N)N)C(=O)N[C@H]3CSSC[C@H](NC(=O)[C@H](CCCCN)NC(=O)[C@H](CCC(=O)O)NC(=O)CNC1=O)C(=O)N[C@@H](CCC(=O)O)C(=O)N[C@H](C(=O)N[C@H](C(=O)N1CCC[C@H]1C(=O)N[C@@H](Cc1ccc(O)cc1)C(=O)O)C(C)C)CSSC[C@H](NC(=O)[C@H](CO)NC(=O)[C@H](CC(C)C)NC(=O)[C@H](CCC(=O)O)NC3=O)C(=O)N[C@@H](CCCNC(=N)N)C(=O)N[C@@H](CO)C(=O)N[C@@H](CC(C)C)C(=O)NCC(=O)N[C@@H](CC(C)C)C(=O)N[C@@H](CC(C)C)C(=O)NCC(=O)N[C@@H](CCCCN)C(=O)N2 (H-AFCNLRRCELSCRSLGLLGKCIGEKCECVPY-OH; disulfide 3-21, 8-26, 12-28) | 40 | > 85 | 73 | 0.38 | – | – | inhibition ([6]; concentration not given here): 76.5%; inhibition (INH) [9]: 45.9%
CC[C@H](C)[C@@H]1NC(=O)[C@@H]2CSSC[C@H](NC(=O)[C@@H](NC(=O)[C@H](C)N)C(C)C)C(=O)N[C@@H](CC(N)=O)C(=O)N[C@@H](CC(C)C)C(=O)N[C@@H](CCCCN)C(=O)N[C@@H](CCCNC(=N)N)C(=O)N[C@H]3CSSC[C@H](NC(=O)[C@H](CCCCN)NC(=O)[C@H](CC(=O)O)NC(=O)CNC1=O)C(=O)N[C@@H](CCC(=O)O)C(=O)N[C@H](C(=O)N[C@H](C(=O)N[C@@H](CCCCN)C(=O)N[C@@H](Cc1c[nH]cn1)C(N)=O)C(C)C)CSSC[C@H](NC(=O)[C@H](CO)NC(=O)[C@H](CC(C)C)NC(=O)[C@H](CCC(N)=O)NC3=O)C(=O)N[C@@H](CCCNC(=N)N)C(=O)N[C@@H](CO)C(=O)N[C@@H](CC(C)C)C(=O)NCC(=O)N[C@@H](CC(C)C)C(=O)N[C@@H](CC(C)C)C(=O)NCC(=O)N[C@@H](CCCCN)C(=O)N2 (H-AVCNLKRCQLSCRSLGLLGKCIGDKCECVKH-NH2; disulfide 3-21, 8-26, 12-28) | – | – | – | – | – | 3.8 | –
CC[C@H](C)[C@@H]1NC(=O)[C@@H]2CSSC[C@H](NC(=O)[C@H](Cc3ccccc3)NC(=O)[C@H](C)N)C(=O)N[C@@H](CC(N)=O)C(=O)N[C@@H](CC(C)C)C(=O)N[C@@H](CCCNC(=N)N)C(=O)N[C@@H](CCCNC(=N)N)C(=O)N[C@H]3CSSC[C@H](NC(=O)[C@H](CCC(=O)O)NC(=O)[C@H](CCC(=O)O)NC(=O)CNC1=O)C(=O)N[C@@H](C)C(=O)N[C@H](C(=O)N[C@H](C(=O)N1CCC[C@H]1C(=O)N[C@@H](Cc1ccc(O)cc1)C(=O)O)C(C)C)CSSC[C@H](NC(=O)[C@H](CO)NC(=O)[C@H](CC(C)C)NC(=O)[C@H](CCC(=O)O)NC3=O)C(=O)N[C@@H](CCCNC(=N)N)C(=O)N[C@@H](CO)C(=O)N[C@@H](CC(C)C)C(=O)NCC(=O)N[C@@H](CC(C)C)C(=O)N[C@@H](CC(C)C)C(=O)NCC(=O)N[C@@H](CCCCN)C(=O)N2 (H-AFCNLRRCELSCRSLGLLGKCIGEECACVPY-OH; disulfide 3-21, 8-26, 12-28) | < 39 | 40 | – | – | – | – | –

From ChEMBL document CHEMBL4725389, “Novel Blocker of Onco SK3 Channels Derived from Scorpion Toxin Tamapin and Active against Migration of Cancer Cells” (ACS Med Chem Lett, 2020)
